Reference: ChEMBL document CHEMBL1138217, “Rapid discovery and structure-activity profiling of novel inhibitors of human immunodeficiency virus type 1 protease enabled by the copper(I)-catalyzed synthesis of 1,2,3-triazoles and their further functionalization” (J Med Chem, 2006)

Each molecule was assayed against Human immunodeficiency virus type 1 protease (Human immunodeficiency virus 1) (UniProt Q72874) (assay: Inhibition of HIV1 protease at 5 uM).
Method in brief: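 Crude click-reaction DMSO mixtures (azide-alkyne, CuSO4 with copper turning, 1:1 tBuOH/H2O, 50 °C, 5 days) diluted to 5 µM in 0.1 M MES, 0.2 M NaCl, pH 5.25, 5% glycerol; HIV-1 protease 20 µg/mL plus fluorogenic substrate 50 µM added; fluorescence read directly in microplate; percent inhibition; TL-3 100 nM positive control.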
`CCOC(=O)N1CCN(Cc2cn([C@@H](Cc3ccccc3)[C@H](Cc3ccccc3)NC(=O)OC3CCCC3)nn2)CC1` was tested, and the inhibition was 27%. `O=C(N[C@@H](Cc1ccccc1)[C@H](Cc1ccccc1)n1cc(CN2CCN(c3ccccn3)CC2)nn1)OC1CCCC1` showed an inhibition of 36%. Molecule `O=C(N[C@@H](Cc1ccccc1)[C@H](Cc1ccccc1)n1cc(CN2CCN(c3cccc(O)c3)CC2)nn1)OC1CCCC1` has an inhibition of 85%. Molecule `O=C(N[C@@H](Cc1ccccc1)[C@H](Cc1ccccc1)n1cc(CN2CCC(n3c(=O)[nH]c4ccccc43)CC2)nn1)OC1CCCC1` has an inhibition of 23%. Work on `O=C(N[C@@H](Cc1ccccc1)[C@H](Cc1ccccc1)n1cc(CN2CCN(c3cnccn3)CC2)nn1)OC1CCCC1` yielded an inhibition of 14%. For `Cc1ccc(Cl)cc1N1CCN(Cc2cn([C@@H](Cc3ccccc3)[C@H](Cc3ccccc3)NC(=O)OCC3CCCO3)nn2)CC1` (stereo not given in full), the inhibition was 41%. `O=C(N[C@@H](Cc1ccccc1)[C@H](Cc1ccccc1)n1cc(CN2CCC(O)(c3cccc(C(F)(F)F)c3)CC2)nn1)OC1CCCC1` showed an inhibition of 34%. `O=C(N[C@@H](Cc1ccccc1)[C@H](Cc1ccccc1)n1cc(CN2CCN(c3cccc(Cl)c3)CC2)nn1)OC1CCCC1` gave an inhibition of 93%. Molecule `O=C(N[C@@H](Cc1ccccc1)[C@H](Cc1ccccc1)n1cc(CN2CCN(c3ccccc3)CC2)nn1)OC1CCCC1` has an inhibition of 82%. In the case of `O=C(N[C@@H](Cc1ccccc1)[C@H](Cc1ccccc1)n1cc(CN2CCN(c3ccc(F)cc3F)CC2)nn1)OC1CCCC1`, the inhibition is reported as 81%. Work on `Cc1ccc(Cl)cc1N1CCN(Cc2cn([C@@H](Cc3ccccc3)[C@H](Cc3ccccc3)NC(=O)OCC3CCCCC3)nn2)CC1` yielded an inhibition of 53%. `O=C(N[C@@H](Cc1ccccc1)[C@H](Cc1ccccc1)n1cc(CN2CCN(C(=O)OCc3ccccc3)CC2)nn1)OC1CCCC1` gave an inhibition of 35%. Molecule `Cc1ccc(Cl)cc1N1CCN(Cc2cn([C@@H](Cc3ccccc3)[C@H](Cc3ccccc3)NC(=O)OCc3ccccc3)nn2)CC1` has an inhibition of 29%. `O=C(N[C@@H](Cc1ccccc1)[C@H](Cc1ccccc1)n1cc(CN2CC=C(c3ccc(Cl)cc3)CC2)nn1)OC1CCCC1` gave an inhibition of 58%. For `Cc1ccc(Cl)cc1N1CCN(Cc2cn([C@@H](Cc3ccccc3)[C@H](Cc3ccccc3)NC(=O)OCC3CCC3)nn2)CC1`, the inhibition was 75%. `Cc1c(Cl)cccc1N1CCN(Cc2cn([C@@H](Cc3ccccc3)[C@H](Cc3ccccc3)NC(=O)OC3CCCC3)nn2)CC1` gave an inhibition of 86%. In the case of `O=C(N[C@@H](Cc1ccccc1)[C@H](Cc1ccccc1)n1cc(CN2CCN(c3ccccc3Cl)CC2)nn1)OC1CCCC1`, the inhibition is reported as 76%. `O=C(N[C@@H](Cc1ccccc1)[C@H](Cc1ccccc1)n1cc(CN2CCN(c3cc(Cl)cc(Cl)c3)CC2)nn1)OC1CCCC1` showed an inhibition of 89%. For `Cc1ccc(Cl)cc1N1CCN(Cc2cn([C@@H](Cc3ccccc3)[C@H](Cc3ccccc3)NC(=O)C3CCCC3)nn2)CC1`, the inhibition was 28%. `CC(C)(C)OC(=O)N1CCN(Cc2cn([C@@H](Cc3ccccc3)[C@H](Cc3ccccc3)NC(=O)OC3CCCC3)nn2)CC1` was tested, and the inhibition was 51%. `Cc1ccc(Cl)cc1N1CCN(Cc2cn([C@@H](Cc3ccccc3)[C@H](Cc3ccccc3)NC(=O)OC3CCCCC3)nn2)CC1` gave an inhibition of 66%. For `O=C(N[C@@H](Cc1ccccc1)[C@H](Cc1ccccc1)n1cc(CN2CCN(c3ccc(Cl)c(Cl)c3)CC2)nn1)OC1CCCC1`, the inhibition was 86%. With `O=C(N[C@@H](Cc1ccccc1)[C@H](Cc1ccccc1)n1cc(CN2CCN(C3CCCCC3)CC2)nn1)OC1CCCC1` the inhibition was 22%. In the case of `COC(=O)N[C@@H](Cc1ccccc1)[C@H](Cc1ccccc1)n1cc(CN2CCN(c3cc(Cl)ccc3C)CC2)nn1`, the inhibition is reported as 25%. `O=C(N[C@@H](Cc1ccccc1)[C@H](Cc1ccccc1)n1cc(CN2CCN(c3ccc(C(F)(F)F)cc3)CC2)nn1)OC1CCCC1` gave an inhibition of 48%. `Cc1cccc(N2CCN(Cc3cn([C@@H](Cc4ccccc4)[C@H](Cc4ccccc4)NC(=O)OC4CCCC4)nn3)CC2)c1` was tested, and the inhibition was 87%. Work on `O=C(N[C@@H](Cc1ccccc1)[C@H](Cc1ccccc1)n1cc(CN2CCN(c3ccncc3)CC2)nn1)OC1CCCC1` yielded an inhibition of 12%. In the case of `Cc1ccc(Cl)cc1N1CCN(Cc2cn([C@@H](Cc3ccccc3)[C@H](Cc3ccccc3)NC(=O)c3ccco3)nn2)CC1`, the inhibition is reported as 25%. With `O=C(N[C@@H](Cc1ccccc1)[C@H](Cc1ccccc1)n1cc(CN2CCN(c3cccc(C(F)(F)F)c3)CC2)nn1)OC1CCCC1` (stereo in doubt; (S,S)-11s) the inhibition was 86%. With `Cc1ccc(Cl)cc1N1CCN(Cc2cn([C@@H](Cc3ccccc3)[C@H](Cc3ccccc3)NC(=O)OCC3CCCC3)nn2)CC1` the inhibition was 76%. `O=C(N[C@@H](Cc1ccccc1)[C@H](Cc1ccccc1)n1cc(CN2CCN(c3ccc(Cl)cc3)CC2)nn1)OC1CCCC1` showed an inhibition of 77%. With `O=C(N[C@@H](Cc1ccccc1)[C@H](Cc1ccccc1)n1cc(CN2CCC3(CC2)C(=O)NCN3c2ccccc2)nn1)OC1CCCC1` the inhibition was 17%. For `Cc1ccc(Cl)cc1N1CCN(Cc2cn([C@@H](Cc3ccccc3)[C@H](Cc3ccccc3)NC(=O)OCC3CC3)nn2)CC1`, the inhibition was 69%. In the case of `Cc1ccc(Cl)cc1N1CCN(Cc2cn([C@@H](Cc3ccccc3)[C@H](Cc3ccccc3)NC(=O)Oc3ccccc3)nn2)CC1`, the inhibition is reported as 31%. Molecule `COc1ccccc1N1CCN(Cc2cn([C@@H](Cc3ccccc3)[C@H](Cc3ccccc3)NC(=O)OC3CCCC3)nn2)CC1` has an inhibition of 38%. `Cc1ccc(Cl)cc1N1CCN(Cc2cn([C@@H](Cc3ccccc3)[C@H](Cc3ccccc3)NC(=O)NC(C)C)nn2)CC1` was tested, and the inhibition was 19%. Molecule `Cc1ccc(Cl)cc1N1CCN(Cc2cn([C@@H](Cc3ccccc3)[C@H](Cc3ccccc3)NC(=O)OC3CCC3)nn2)CC1` has an inhibition of 75%. In the case of `O=C(N[C@@H](Cc1ccccc1)[C@H](Cc1ccccc1)n1cc(CN2CCN(Cc3ccc4c(c3)OCO4)CC2)nn1)OC1CCCC1`, the inhibition is reported as 29%. Work on `Cc1ccc(Cl)cc1N1CCN(Cc2cn([C@@H](Cc3ccccc3)[C@H](Cc3ccccc3)NC(=O)NC3CCCC3)nn2)CC1` yielded an inhibition of 19%. In the case of `Cc1ccc(Cl)cc1N1CCN(Cc2cn([C@@H](Cc3ccccc3)[C@H](Cc3ccccc3)NC(=O)O[C@H]3CCOC3)nn2)CC1`, the inhibition is reported as 85%. `Cc1ccc(Cl)cc1N1CCN(Cc2cn([C@@H](Cc3ccccc3)[C@H](Cc3ccccc3)NC(=O)OC3CCCCCC3)nn2)CC1` was tested, and the inhibition was 63%. For `O=C(N[C@@H](Cc1ccccc1)[C@H](Cc1ccccc1)n1cc(CN2CCN(c3cccc(C(F)(F)F)c3)CC2)nn1)OC1CCCC1` (stereo in doubt; (S,S)-7d), the inhibition was 87%. Work on `O=C(N[C@@H](Cc1ccccc1)[C@H](Cc1ccccc1)n1cc(CN2CCC(c3ccccc3)CC2)nn1)OC1CCCC1` yielded an inhibition of 67%. Work on `O=C(N[C@@H](Cc1ccccc1)[C@H](Cc1ccccc1)n1cc(CN2CCN(c3ncccn3)CC2)nn1)OC1CCCC1` yielded an inhibition of 25%. `O=C(N[C@@H](Cc1ccccc1)[C@H](Cc1ccccc1)n1cc(CN2CCC(O)(c3ccc(Cl)cc3)CC2)nn1)OC1CCCC1` showed an inhibition of 26%. Work on `O=C(N[C@@H](Cc1ccccc1)[C@H](Cc1ccccc1)n1cc(CN2CCCC(c3ccccc3)C2)nn1)OC1CCCC1` (stereo not given in full) yielded an inhibition of 28%. Molecule `O=C(N[C@@H](Cc1ccccc1)[C@H](Cc1ccccc1)n1cc(CN2CCC(Cc3ccccc3)CC2)nn1)OC1CCCC1` has an inhibition of 70%. `O=C(N[C@@H](Cc1ccccc1)[C@H](Cc1ccccc1)n1cc(CN2CCN(c3ccc(F)cc3)CC2)nn1)OC1CCCC1` showed an inhibition of 64%. With `CCOC(=O)N[C@@H](Cc1ccccc1)[C@H](Cc1ccccc1)n1cc(CN2CCN(c3cc(Cl)ccc3C)CC2)nn1` the inhibition was 41%. `Cc1cccc(N2CCN(Cc3cn([C@@H](Cc4ccccc4)[C@H](Cc4ccccc4)NC(=O)OC4CCCC4)nn3)CC2C)c1` (stereo not given in full) gave an inhibition of 55%.
